Laboratory results taken from ChEMBL document CHEMBL4706572, “Benzyl and benzoyl benzoic acid inhibitors of bacterial RNA polymerase-sigma factor interaction” (Eur J Med Chem, 2020).
≈ marks a conversion by molar mass, not a printed value. Calls of active or inactive are those of the source. The rule behind the calls is not given here.

What was measured:
Staphylococcus aureus [1] = assay: Antibacterial activity against Staphylococcus aureus ATCC 25923 after 20 hrs by CLSI based-broth microdilution method; assay type: functional
Outline: (§1)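 Broth microdilution in cation-adjusted Mueller-Hinton broth. Two-fold serial dilutions from 256 μg/mL down to 0.5 μg/mL. Inoculum approx. 5 × 10^5 CFU/mL. Incubated 20 h at 37 °C. MIC taken as the lowest concentration with no observable growth.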

Streptococcus pneumoniae = assay: Antibacterial activity against Streptococcus pneumoniae ATCC 49619 after 20 hrs by CLSI based-broth microdilution method; assay type: functional
Outline: (§2)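 Streptococci tested in Brain Heart Infusion broth. Two-fold dilutions from 256 to 0.5 μg/mL, inoculum approx. 5 × 10^5 CFU/mL. Incubated 20 h at 37 °C. MIC is the lowest concentration without visible growth.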

Staphylococcus aureus [2] = assay: Antibacterial activity against Staphylococcus aureus ATCC 29213 after 20 hrs by CLSI based-broth microdilution method; assay type: functional; outline: as §1
Staphylococcus aureus [3] = assay: Inhibition of RNA polymerase in Staphylococcus aureus ATCC 29213 assessed as reduction in total RNA level at 1/4 to 1/8 times MIC by fluorimetric method
Outline: (§3)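 S. aureus ATCC 29213 master culture started at OD600 0.1 at 37 °C with shaking at 175 rpm. At OD600 0.2 it was split and given compound or control at ¼ and ⅛ MIC, plus a drug-free culture. Cells harvested when the control reached OD600 0.6, with volumes normalized to OD600 0.6 equivalent. DNA and RNA measured by Qubit fluorometry, protein by BCA; triplicate.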

Staphylococcus aureus [4] = assay: Inhibition of RNA polymerase in Staphylococcus aureus ATCC 29213 assessed as total DNA level at 1/4 to 1/8 times MIC by fluorimetric method; outline: as §3
Staphylococcus aureus [5] = assay: Inhibition of RNA polymerase in Staphylococcus aureus ATCC 29213 assessed as reduction in total protein level at 1/4 to 1/8 times MIC by fluorimetric method
Clostridioides difficile [6] = assay: Antibacterial activity against Clostridium difficile ribotype 027 assessed as reduction in bacterial toxin B production at sub-inhibitory concentration incubated for 48 hrs under anaerobic condition by ELISA; assay type: functional, organism-based
Outline: (§4)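 Incubated anaerobically at 37 °C for 48 h. Supernatants cleared at 10,000 × g for 2 min. TcdA and TcdB quantified by commercial ELISA, normalized to drug-free control. Duplicate, with technical and biological repeats.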

[7] = tested on: Staphylococcus epidermidis; assay: Antibacterial activity against Staphylococcus epidermidis ATCC 12228 after 20 hrs by CLSI based-broth microdilution method; assay type: functional; outline: as §1
[8] = Antibacterial activity against Staphylococcus saprophyticus ATCC 15305 after 20 hrs by CLSI based-broth microdilution method; assay type: functional, Staphylococcus saprophyticus subsp. saprophyticus; outline: as §1
Clostridioides difficile [9] = assay: Antibacterial activity against Clostridium difficile ribotype 027 measured after 48 hrs under anaerobic condition by CLSI based-broth microdilution method; assay type: functional
Outline: (§5)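 Compounds dissolved in DMSO. Media pre-reduced 3 h in an anaerobic chamber. Colonies from overnight anaerobic GAM agar grown to early log phase in BHI plus 0.5% w/v yeast extract and 0.05% L-cysteine. Adjusted to 0.5 McFarland, diluted 100 μL into 15 mL. Mixed 1:1 with serially diluted agents. Incubated anaerobically at 37 °C, growth read at 48 h, triplicate.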

Clostridioides difficile [10] = assay: Antibacterial activity against Clostridium difficile ribotype 027 assessed as reduction in bacterial toxin A production at sub-inhibitory concentration incubated for 48 hrs under anaerobic condition by ELISA; assay type: functional, organism-based; outline: as §4
Enterococcus faecalis = assay: Antibacterial activity against Enterococcus faecalis ATCC 19433 after 20 hrs by CLSI based-broth microdilution method; assay type: functional
Outline: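 Broth microdilution MIC. Two-fold serial dilutions from 256 μg/mL down to 0.5 μg/mL. Inoculum approx. 5 × 10^5 CFU/mL. Read after 20 h at 37 °C. MIC is the lowest concentration with no observable growth.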

Streptococcus pyogenes = assay: Antibacterial activity against Streptococcus pyogenes ATCC 19615 after 20 hrs by CLSI based-broth microdilution method; assay type: functional; outline: as §2
Streptococcus agalactiae = assay: Antibacterial activity against Streptococcus agalactiae ATCC 12386 after 20 hrs by CLSI based-broth microdilution method; assay type: functional; outline: as §2
Clostridioides difficile [11] = assay: Antibacterial activity against Clostridium difficile ATCC 9689 assessed as reduction in bacterial toxin B production at sub-inhibitory concentration incubated for 48 hrs under anaerobic condition by ELISA; assay type: functional, organism-based; conditions: ATCC 9689 = DSM 1296; outline: as §4
Clostridioides difficile [12] = assay: Antibacterial activity against Clostridium difficile ribotype 002 measured after 48 hrs under anaerobic condition by CLSI based-broth microdilution method; assay type: functional; outline: as §5
Clostridioides difficile [13] = assay: Antibacterial activity against Clostridium difficile ATCC 9689 assessed as reduction in bacterial toxin A production at sub-inhibitory concentration incubated for 48 hrs under anaerobic condition by ELISA; assay type: functional, organism-based; conditions: ATCC 9689 = DSM 1296; outline: as §4
Clostridioides difficile [14] = assay: Antibacterial activity against Clostridium difficile ribotype 002 assessed as reduction in bacterial toxin B production at sub-inhibitory concentration incubated for 48 hrs under anaerobic condition by ELISA; assay type: functional, organism-based; outline: as §4
Clostridioides difficile [15] = assay: Antibacterial activity against Clostridium difficile ribotype 002 assessed as reduction in bacterial toxin A production at sub-inhibitory concentration incubated for 48 hrs under anaerobic condition by ELISA; assay type: functional, organism-based; outline: as §4
Clostridioides difficile [16] = assay: Antibacterial activity against Clostridium difficile ATCC 9689 after measured 48 hrs under anaerobic condition by CLSI based-broth microdilution method; assay type: functional; conditions: ATCC 9689 = DSM 1296; outline: as §5

| Structure (SMILES) | MIC (Staphylococcus aureus [1]) | MIC (Streptococcus pneumoniae) | MIC (Staphylococcus aureus [2]) | other results |
| --- | --- | --- | --- | --- |
| O=C(O)c1ccc(Cl)cc1C(=O)c1ccc(Sc2ccc(Cl)c(Cl)c2)c([N+](=O)[O-])c1 | 8 µg/mL (≈ 16.6 µM) | 8 µg/mL (≈ 16.6 µM) | 8 µg/mL (≈ 16.6 µM) | – |
| Cc1ccc(C(=O)O)c(Cc2ccc(Sc3ccc(Cl)c(Cl)c3)c([N+](=O)[O-])c2)c1 | 4 µg/mL (≈ 8.92 µM) | 4 µg/mL (≈ 8.92 µM) | 4 µg/mL (≈ 8.92 µM) | – |
| O=C(O)c1cccc(C(=O)c2ccc(Sc3ccc(Cl)c(Cl)c3)c([N+](=O)[O-])c2)c1 | > 256 µg/mL | > 256 µg/mL | 32 µg/mL (≈ 71.4 µM) | – |
| CO[C@H]1/C=C/O[C@@]2(C)Oc3c(C)c(O)c4c(O)c(c(/C=N/N5CCN(C)CC5)c(O)c4c3C2=O)NC(=O)/C(C)=C\C=C\[C@H](C)[C@H](O)[C@@H](C)[C@@H](O)[C@@H](C)[C@H](OC(C)=O)[C@@H]1C | – | – | – | inhibition (Staphylococcus aureus [3]): Active; inhibition (Staphylococcus aureus [4]): inactive; inhibition (Staphylococcus aureus [5]): inactive |
| O=C(O)c1ccc(C(F)(F)F)cc1Cc1ccc(Sc2ccc(Cl)c(Cl)c2)c([N+](=O)[O-])c1 | – | 1 µg/mL (≈ 1.99 µM) | – | – |
| O=C(O)c1ccc(F)cc1Cc1ccc(Sc2ccc(Cl)c(Cl)c2)c([N+](=O)[O-])c1 | 8 µg/mL (≈ 17.7 µM) | 4 µg/mL (≈ 8.84 µM) | 8 µg/mL (≈ 17.7 µM) | – |
| O=C(O)c1cccc(Cc2ccc(Sc3ccc(Cl)c(Cl)c3)c([N+](=O)[O-])c2)c1 | > 256 µg/mL | > 256 µg/mL | > 256 µg/mL | – |
| COc1ccccc1Cc1ccc(Sc2ccc(Cl)c(Cl)c2)c([N+](=O)[O-])c1 | > 256 µg/mL | > 256 µg/mL | > 256 µg/mL | – |
| O=C(O)c1ccccc1C(=O)c1ccc(Sc2ccc(Cl)c(Cl)c2)c([N+](=O)[O-])c1 | 16 µg/mL (≈ 35.7 µM) | 8 µg/mL (≈ 17.8 µM) | 16 µg/mL (≈ 35.7 µM) | – |
| COc1ccccc1C(=O)c1ccc(Sc2ccc(Cl)c(Cl)c2)c([N+](=O)[O-])c1 | > 256 µg/mL | > 256 µg/mL | > 256 µg/mL | – |
| CN[C@H](CC(C)C)C(=O)N[C@H]1C(=O)N[C@@H](CC(N)=O)C(=O)N[C@H]2C(=O)N[C@H]3C(=O)N[C@H](C(=O)N[C@H](C(=O)O)c4cc(O)cc(O)c4-c4cc3ccc4O)[C@H](O)c3ccc(c(Cl)c3)Oc3cc2cc(c3O[C@@H]2O[C@H](CO)[C@@H](O)[C@H](O)[C@H]2O[C@H]2C[C@](C)(N)[C@H](O)[C@H](C)O2)Oc2ccc(cc2Cl)[C@H]1O [VANCOMYCIN] | – | – | – | Activity (Clostridioides difficile [6]): inactive; MIC [7]: 0.5 µg/mL (≈ 0.345 µM); MIC [8]: 0.25 µg/mL (≈ 0.173 µM); MIC (Clostridioides difficile [9]): 2 µg/mL (≈ 1.38 µM); Activity (Clostridioides difficile [10]): inactive; MIC (Enterococcus faecalis): 1 µg/mL (≈ 0.69 µM); MIC (Streptococcus pyogenes): 1 µg/mL (≈ 0.69 µM); MIC (Streptococcus agalactiae): 2 µg/mL (≈ 1.38 µM); Activity (Clostridioides difficile [11]): inactive; MIC (Clostridioides difficile [12]): 2 µg/mL (≈ 1.38 µM); Activity (Clostridioides difficile [13]): inactive; Activity (Clostridioides difficile [14]): inactive; Activity (Clostridioides difficile [15]): inactive; MIC (Clostridioides difficile [16]): 4 µg/mL (≈ 2.76 µM) |
| CCc1c(Cl)c(O)c(Cl)c(O)c1C(=O)O[C@H]1[C@H](O)[C@H](OC)[C@H](OC/C2=C\C=C\C[C@H](O)/C(C)=C/[C@H](CC)[C@@H](O[C@@H]3OC(C)(C)[C@@H](OC(=O)C(C)C)[C@H](O)[C@@H]3O)/C(C)=C/C(C)=C/C[C@@H]([C@@H](C)O)OC2=O)O[C@@H]1C | – | – | – | Activity (Clostridioides difficile [6]): Dose-dependent effect; Activity (Clostridioides difficile [10]): Dose-dependent effect; Activity (Clostridioides difficile [11]): Dose-dependent effect; Activity (Clostridioides difficile [13]): Dose-dependent effect; Activity (Clostridioides difficile [14]): Dose-dependent effect; Activity (Clostridioides difficile [15]): Dose-dependent effect |
| O=C(O)c1cc(Cl)ccc1Cc1ccc(Sc2ccc(Cl)c(Cl)c2)c([N+](=O)[O-])c1 | 8 µg/mL (≈ 17.1 µM) | 4 µg/mL (≈ 8.53 µM) | 8 µg/mL (≈ 17.1 µM) | – |
| O=C(O)c1ccccc1Cc1ccc(Sc2ccc(Cl)c(Cl)c2)c([N+](=O)[O-])c1 | 16 µg/mL (≈ 36.8 µM) | 16 µg/mL (≈ 36.8 µM) | 16 µg/mL (≈ 36.8 µM) | – |
| COc1ccc(C(=O)O)c(C(=O)c2ccc(Sc3ccc(Cl)c(Cl)c3)c([N+](=O)[O-])c2)c1 | 16 µg/mL (≈ 33.5 µM) | 8 µg/mL (≈ 16.7 µM) | 8 µg/mL (≈ 16.7 µM) | – |
| O=C(O)c1ccc(Cl)cc1Cc1ccc(Sc2ccc(Cl)c(Cl)c2)c([N+](=O)[O-])c1 | 8 µg/mL (≈ 17.1 µM) | 2 µg/mL (≈ 4.27 µM) | 8 µg/mL (≈ 17.1 µM) | – |
| Nc1ccccc1Sc1ccc(C(=O)c2ccccc2C(=O)O)cc1[N+](=O)[O-] | – | 256 µg/mL (≈ 649 µM) | – | – |
| O=C(O)c1cc(C(F)(F)F)ccc1Cc1ccc(Sc2ccc(Cl)c(Cl)c2)c([N+](=O)[O-])c1 | – | 2 µg/mL (≈ 3.98 µM) | 8 µg/mL (≈ 15.9 µM) | – |
| O=C(O)c1cc(Cl)ccc1C(=O)c1ccc(Sc2ccc(Cl)c(Cl)c2)c([N+](=O)[O-])c1 | 8 µg/mL (≈ 16.6 µM) | 8 µg/mL (≈ 16.6 µM) | 4 µg/mL (≈ 8.29 µM) | – |
| COc1ccc(C(=O)O)c(Cc2ccc(Sc3ccc(Cl)c(Cl)c3)c([N+](=O)[O-])c2)c1 | 16 µg/mL (≈ 34.5 µM) | 8 µg/mL (≈ 17.2 µM) | 8 µg/mL (≈ 17.2 µM) | – |
| O=C(O)c1cc(C(F)(F)F)ccc1C(=O)c1ccc(Sc2ccc(Cl)c(Cl)c2)c([N+](=O)[O-])c1 | 16 µg/mL (≈ 31 µM) | 4 µg/mL (≈ 7.75 µM) | 8 µg/mL (≈ 15.5 µM) | – |
| O=C(O)c1ccc(F)cc1C(=O)c1ccc(Sc2ccc(Cl)c(Cl)c2)c([N+](=O)[O-])c1 | 16 µg/mL (≈ 34.3 µM) | 8 µg/mL (≈ 17.2 µM) | 8 µg/mL (≈ 17.2 µM) | – |
